Experimental data as given in ChEMBL document CHEMBL2040768, “Synthesis, antimicrobial and cytotoxic activities of sulfone linked bis heterocycles” (Eur J Med Chem, 2012).
Active and inactive are the calls of the source. The rule behind the calls is not given here.

Tests used:
Bacillus subtilis [1] = assay: Antibacterial activity against Bacillus subtilis at 100 ug/ml after 24 hrs by agar well diffusion method; type: functional; details: for zone of inhibition at 100 µg/mL: read-out: DIZ
Procedure, shortened: (§1)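 Agar well diffusion. Nutrient plates swabbed with 24 h broth culture of the bacterium; 6 mm wells bored and loaded with DMSO solutions of compound (wells at 50 and 100 per well). Chloramphenicol positive control, DMSO negative control. Plates held 37 °C, 24 h; inhibition zone diameter (mm) measured, mean of duplicates.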

Penicillium chrysogenum [2] = assay: Antifungal activity against Penicillium chrysogenum at 50 ug/ml after 48 hrs by agar well diffusion method; type: functional; details: for zone of inhibition at 50 µg/mL: read-out: DIZ
Procedure, shortened: (§2)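 Fungal agar well diffusion. Plates swabbed with fungal culture, 6 mm wells filled with DMSO solutions of compound (50 and 100 per well). Ketoconazole positive and DMSO negative controls. Plates incubated 28 °C for 48 h; zone of inhibition diameter (mm) read, average of duplicates.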

Pseudomonas aeruginosa [3] = assay: Antibacterial activity against Pseudomonas aeruginosa at 50 ug/ml after 24 hrs by agar well diffusion method; type: functional; details: for zone of inhibition at 50 µg/mL: read-out: DIZ; procedure, shortened: as §1
Aspergillus niger [4] = assay: Antifungal activity against Aspergillus niger at 50 ug/ml after 48 hrs by agar well diffusion method; type: functional; details: for zone of inhibition at 50 µg/mL: read-out: DIZ; procedure, shortened: as §2
A549 = assay: Cytotoxicity against human A549 cells up to 0.2 mM after 72 hrs by MTT assay
Bacillus subtilis [5] = assay: Antibacterial activity against Bacillus subtilis at 50 ug/ml after 24 hrs by agar well diffusion method; type: functional; details: for zone of inhibition at 50 µg/mL: read-out: DIZ; procedure, shortened: as §1
Pseudomonas aeruginosa [6] = assay: Antibacterial activity against Pseudomonas aeruginosa at 100 ug/ml after 24 hrs by agar well diffusion method; type: functional; details: for zone of inhibition at 100 µg/mL: read-out: DIZ; procedure, shortened: as §1
Aspergillus niger [7] = assay: Antifungal activity against Aspergillus niger at 100 ug/ml after 48 hrs by agar well diffusion method; type: functional; details: for zone of inhibition at 100 µg/mL: read-out: DIZ; procedure, shortened: as §2
Staphylococcus aureus [8] = assay: Antibacterial activity against Staphylococcus aureus at 100 ug/ml after 24 hrs by agar well diffusion method; type: functional; details: for zone of inhibition at 100 µg/mL: read-out: DIZ; procedure, shortened: as §1
Penicillium chrysogenum [9] = assay: Antifungal activity against Penicillium chrysogenum at 100 ug/ml after 48 hrs by agar well diffusion method; type: functional; details: for zone of inhibition at 100 µg/mL: read-out: DIZ; procedure, shortened: as §2
Klebsiella pneumoniae [10] = assay: Antibacterial activity against Klebsiella pneumoniae at 50 ug/ml after 24 hrs by agar well diffusion method; type: functional; details: for zone of inhibition at 50 µg/mL: read-out: DIZ; procedure, shortened: as §1
Klebsiella pneumoniae [11] = assay: Antibacterial activity against Klebsiella pneumoniae at 100 ug/ml after 24 hrs by agar well diffusion method; type: functional; details: for zone of inhibition at 100 µg/mL: read-out: DIZ; procedure, shortened: as §1
Staphylococcus aureus [12] = assay: Antibacterial activity against Staphylococcus aureus at 50 ug/ml after 24 hrs by agar well diffusion method; type: functional; details: for zone of inhibition at 50 µg/mL: read-out: DIZ; procedure, shortened: as §1

Row | SMILES | zone of inhibition at 100 µg/mL (Bacillus subtilis [1]) | zone of inhibition at 50 µg/mL (Penicillium chrysogenum [2]) | zone of inhibition at 50 µg/mL (Pseudomonas aeruginosa [3]) | zone of inhibition at 50 µg/mL (Aspergillus niger [4]) | Activity (A549) | zone of inhibition at 50 µg/mL (Bacillus subtilis [5]) | zone of inhibition at 100 µg/mL (Pseudomonas aeruginosa [6]) | zone of inhibition at 100 µg/mL (Aspergillus niger [7]) | zone of inhibition at 100 µg/mL (Staphylococcus aureus [8]) | zone of inhibition at 100 µg/mL (Penicillium chrysogenum [9]) | zone of inhibition at 50 µg/mL (Klebsiella pneumoniae [10]) | zone of inhibition at 100 µg/mL (Klebsiella pneumoniae [11]) | zone of inhibition at 50 µg/mL (Staphylococcus aureus [12]) | also measured
1 | Cc1ccc(NS(=O)(=O)Cc2nnc(CS(=O)(=O)C3CNN=C3S(=O)(=O)c3ccc(C)cc3)s2)cc1 (stereo not given) | 16 mm | 13 mm | 11 mm | 11 mm | inactive | 14 mm | 13 mm | 14 mm | 13 mm | 16 mm | 16 mm | 18 mm | 11 mm | 
2 | Nn1c(CS(=O)(=O)Nc2ccccc2)nnc1CS(=O)(=O)C1CNN=C1S(=O)(=O)c1ccccc1 (stereo not given) | 17 mm | 14 mm | 12 mm | 13 mm | inactive | 15 mm | 14 mm | 15 mm | 15 mm | 17 mm | 17 mm | 19 mm | 13 mm | 
3 | O=S(=O)(Cc1nnc(CS(=O)(=O)c2c[nH]cc2S(=O)(=O)c2ccccc2)o1)Nc1ccccc1 | 15 mm |  |  |  | inactive | 13 mm |  |  | 14 mm |  |  |  | 12 mm | diameter of the inhibition zone (DIZ) (Penicillium chrysogenum [2]): inactive; diameter of the inhibition zone (DIZ) (Pseudomonas aeruginosa [3]): inactive; diameter of the inhibition zone (DIZ) (Aspergillus niger [4]): inactive; diameter of the inhibition zone (DIZ) (Pseudomonas aeruginosa [6]): inactive; diameter of the inhibition zone (DIZ) (Aspergillus niger [7]): inactive; diameter of the inhibition zone (DIZ) (Penicillium chrysogenum [9]): inactive; diameter of the inhibition zone (DIZ) (Klebsiella pneumoniae [10]): inactive; diameter of the inhibition zone (DIZ) (Klebsiella pneumoniae [11]): inactive
4 | Cc1ccc(NS(=O)(=O)Cc2nnc(CS(=O)(=O)c3c[nH]cc3S(=O)(=O)c3ccc(C)cc3)s2)cc1 | 19 mm | 16 mm | 13 mm | 14 mm | inactive | 17 mm | 14 mm | 17 mm | 16 mm | 19 mm | 19 mm | 21 mm | 14 mm | 
5 | O=S(=O)(Cc1nnc(CS(=O)(=O)C2CNN=C2S(=O)(=O)c2ccccc2)s1)Nc1ccccc1 (stereo not given) | 16 mm |  |  |  | inactive | 14 mm |  |  | 14 mm |  |  |  | 12 mm | diameter of the inhibition zone (DIZ) (Penicillium chrysogenum [2]): inactive; diameter of the inhibition zone (DIZ) (Pseudomonas aeruginosa [3]): inactive; diameter of the inhibition zone (DIZ) (Aspergillus niger [4]): inactive; diameter of the inhibition zone (DIZ) (Pseudomonas aeruginosa [6]): inactive; diameter of the inhibition zone (DIZ) (Aspergillus niger [7]): inactive; diameter of the inhibition zone (DIZ) (Penicillium chrysogenum [9]): inactive; diameter of the inhibition zone (DIZ) (Klebsiella pneumoniae [10]): inactive; diameter of the inhibition zone (DIZ) (Klebsiella pneumoniae [11]): inactive
6 | Cc1ccc(NS(=O)(=O)Cc2nnc(CS(=O)(=O)/C=C/S(=O)(=O)c3ccc(C)cc3)s2)cc1 | 23 mm | 20 mm | 14 mm | 18 mm | inactive | 21 mm | 16 mm | 21 mm | 20 mm | 23 mm | 23 mm | 25 mm | 18 mm | 
7 | O=S(=O)(/C=C/S(=O)(=O)c1ccc(Cl)cc1)Cc1nnc(CS(=O)(=O)Nc2ccc(Cl)cc2)s1 | 29 mm | 32 mm | 25 mm | 31 mm | inactive | 27 mm | 27 mm | 33 mm | 32 mm | 35 mm | 33 mm | 35 mm | 29 mm | 
8 | O=S(=O)(/C=C/S(=O)(=O)c1ccccc1)Cc1nnc(CS(=O)(=O)Nc2ccccc2)s1 | 24 mm | 21 mm | 16 mm | 19 mm | inactive | 22 mm | 17 mm | 22 mm | 21 mm | 24 mm | 24 mm | 26 mm | 19 mm | 
9 | Cc1ccc(NS(=O)(=O)Cc2nnc(CS(=O)(=O)c3c[nH]nc3S(=O)(=O)c3ccc(C)cc3)n2N)cc1 | 20 mm | 14 mm | 12 mm | 16 mm | inactive | 18 mm | 14 mm | 19 mm | 17 mm | 18 mm | 20 mm | 22 mm | 16 mm | 
10 | Cc1ccc(NS(=O)(=O)Cc2nnc(CS(=O)(=O)c3c[nH]nc3S(=O)(=O)c3ccc(C)cc3)o2)cc1 |  |  |  |  | inactive |  |  |  |  |  |  |  |  | diameter of the inhibition zone (DIZ) (Bacillus subtilis [1]): inactive; diameter of the inhibition zone (DIZ) (Penicillium chrysogenum [2]): inactive; diameter of the inhibition zone (DIZ) (Pseudomonas aeruginosa [3]): inactive; diameter of the inhibition zone (DIZ) (Aspergillus niger [4]): inactive; diameter of the inhibition zone (DIZ) (Bacillus subtilis [5]): inactive; diameter of the inhibition zone (DIZ) (Pseudomonas aeruginosa [6]): inactive; diameter of the inhibition zone (DIZ) (Aspergillus niger [7]): inactive; diameter of the inhibition zone (DIZ) (Staphylococcus aureus [8]): inactive; diameter of the inhibition zone (DIZ) (Penicillium chrysogenum [9]): inactive; diameter of the inhibition zone (DIZ) (Klebsiella pneumoniae [10]): inactive; diameter of the inhibition zone (DIZ) (Klebsiella pneumoniae [11]): inactive; diameter of the inhibition zone (DIZ) (Staphylococcus aureus [12]): inactive
11 | O=S(=O)(Cc1nnc(CS(=O)(=O)c2c[nH]nc2S(=O)(=O)c2ccccc2)o1)Nc1ccccc1 | 15 mm | 12 mm | 10 mm | 10 mm | inactive | 13 mm | 12 mm | 13 mm | 12 mm | 15 mm | 15 mm | 17 mm | 10 mm | 
12 | O=S(=O)(Cc1nnc(CS(=O)(=O)C2CNN=C2S(=O)(=O)c2ccc(Cl)cc2)s1)Nc1ccc(Cl)cc1 (stereo not given) | 26 mm | 28 mm | 22 mm | 28 mm | inactive | 25 mm | 23 mm | 29 mm | 27 mm | 31 mm | 25 mm | 28 mm | 24 mm | 
13 | O=S(=O)(Cc1nnc(CS(=O)(=O)c2c[nH]cc2S(=O)(=O)c2ccc(Cl)cc2)o1)Nc1ccc(Cl)cc1 | 21 mm | 22 mm | 18 mm | 21 mm | inactive | 17 mm | 20 mm | 24 mm | 20 mm | 26 mm | 23 mm | 25 mm | 18 mm | 
14 | Cc1ccc(NS(=O)(=O)Cc2nnc(CS(=O)(=O)C3CNN=C3S(=O)(=O)c3ccc(C)cc3)o2)cc1 (stereo not given) |  |  |  |  | inactive |  |  |  |  |  |  |  |  | diameter of the inhibition zone (DIZ) (Bacillus subtilis [1]): inactive; diameter of the inhibition zone (DIZ) (Penicillium chrysogenum [2]): inactive; diameter of the inhibition zone (DIZ) (Pseudomonas aeruginosa [3]): inactive; diameter of the inhibition zone (DIZ) (Aspergillus niger [4]): inactive; diameter of the inhibition zone (DIZ) (Bacillus subtilis [5]): inactive; diameter of the inhibition zone (DIZ) (Pseudomonas aeruginosa [6]): inactive; diameter of the inhibition zone (DIZ) (Aspergillus niger [7]): inactive; diameter of the inhibition zone (DIZ) (Staphylococcus aureus [8]): inactive; diameter of the inhibition zone (DIZ) (Penicillium chrysogenum [9]): inactive; diameter of the inhibition zone (DIZ) (Klebsiella pneumoniae [10]): inactive; diameter of the inhibition zone (DIZ) (Klebsiella pneumoniae [11]): inactive; diameter of the inhibition zone (DIZ) (Staphylococcus aureus [12]): inactive
15 | Cc1ccc(NS(=O)(=O)Cc2nnc(CS(=O)(=O)c3c[nH]nc3S(=O)(=O)c3ccc(C)cc3)s2)cc1 | 13 mm | 11 mm | 8 mm | 10 mm | inactive | 10 mm | 11 mm | 13 mm | 14 mm | 13 mm | 13 mm | 15 mm | 12 mm | 
